High-throughput results as filed in PubChem.
SUMO1 PPI mod: modulators of SUMO1 protein-protein interactions, primary screen, biochemical, uHTS | 360,000 tested, 0.33% active | SUMO1 binding to a labelled peptide, TR-FRET, 1 h | inhibition, % at 20 µM; in the data active = inhibition above about 37%
LMPTP inh: LMPTP phosphatase inhibitors, primary screen, biochemical, fluorescence intensity, uHTS; recombinant LMPTP-A, OMFP fluorogenic substrate; inhibition, % at 20 µM; 360,000 tested, 0.22% active; AID 651560, 2012;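 active = compounds that cut the enzyme signal by at least half of the control window in the single-dose screen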;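 also: plate controls were DMSO wells with enzyme plus substrate for no effect and substrate without enzyme for full effect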
Target sequence (P24666 whole entry, looked up): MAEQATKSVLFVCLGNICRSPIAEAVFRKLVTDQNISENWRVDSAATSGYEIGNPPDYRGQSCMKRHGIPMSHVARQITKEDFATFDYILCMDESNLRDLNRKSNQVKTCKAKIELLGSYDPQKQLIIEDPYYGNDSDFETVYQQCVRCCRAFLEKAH
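Buffer or medium: Bis-Tris pH 6.0, DTT, detergent; Assay system: LMPTP-A enzyme; Quantity: 0.625 nM enzyme; Detection: endpoint fluorescence intensity; Times: 50 min dark incubation at room temperature; Controls: substrate-only low control, DMSO enzyme-plus-substrate high control; Doses: single 20 µM dose; Read-out: percent inhibition versus substrate-only and uninhibited controls; Reagent: 400 µM OMFP.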
DNMT1 inh: human DNMT1 methyltransferase inhibitors, primary screen, biochemical, molecular beacon, fluorescence, HinP1I cleavage, uHTS; DNA (cytosine-5)-methyltransferase 1 (Homo sapiens), P26358; inhibition (reported as % activation of signal), % at 10 µM; 360,000 tested, 0.83% active; in the data active = inhibition above about 50%
Scp1 inh: Scp-1 phosphatase inhibitors, primary screen, biochemical, colorimetric, uHTS. AID 493091, 2011. inhibition, % at 20 µM. Recombinant Scp1, phosphopeptide, malachite green phosphate absorbance. Carboxy-terminal domain RNA polymerase II polypeptide A small phosphatase 1 (Homo …. 340,000 tested, 0.88% active;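 active = inhibition above about 50% at 20 µM, limit read from the data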;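 also: plate controls were DMSO wells with enzyme for no effect and wells lacking enzyme for full effect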
Target sequence (Q9GZU7 76-261 limits assumed): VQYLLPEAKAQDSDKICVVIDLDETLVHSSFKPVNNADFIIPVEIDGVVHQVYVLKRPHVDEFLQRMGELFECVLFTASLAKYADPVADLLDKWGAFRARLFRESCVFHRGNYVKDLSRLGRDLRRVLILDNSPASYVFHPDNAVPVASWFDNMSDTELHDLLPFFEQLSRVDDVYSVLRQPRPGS
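System: truncated SCP-1 phosphatase (76-261aa); medium: Tris acetate buffer pH 5.5 with MgCl2 and Tween-20; incubation: 45 min room-temperature reaction, 5 min colour, 30 min stabiliser; compound: single 20 µM dose, 1% DMSO; reagent: Phosphorylated 17-residue peptide substrate; read-out: % inhibition at 20 µM; technique: colorimetric free-phosphate detection, absorbance 630 nm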
STEP inh: STEP phosphatase inhibitors, primary screen, biochemical, fluorescence intensity, uHTS; recombinant STEP, OMFP fluorogenic substrate; inhibition, % at 20 µM; 360,000 tested, 0.25% active;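 active = inhibition at 20 µM, scaled per plate between control wells, above about 37%, limit read from the data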;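 also: 0% = DMSO with enzyme and substrate and 100% = substrate only without enzyme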
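Also added – OMFP at 25 µM · Test system – STEP tyrosine phosphatase · Technique – FITC-channel fluorescence of OMFP product · Schedule – 20 min at room temperature, dark · Evaluation – control-normalized % inhibition with plate pattern correction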
An asterisk follows results filed as active; nt = not tested or not shown. The list is not random: actives were taken first. Their share in the collection is about 1.7%.

SMILES	SUMO1 PPI mod	LMPTP inh	DNMT1 inh	Scp1 inh	STEP inh
CCOC(=O)c1ccc(NC(=O)COc2cc3oc(=O)c(CC(C)O)c(C)c3cc2Cl)cc1 (configuration not stated)	11	1	-8	25	2
N#Cc1c(NC(=O)Cn2c(=O)oc3ccccc32)oc(-c2ccccc2)c1-c1ccccc1	41*	5	-10	-12	-3
COc1ccc(C(=O)Nc2ccc3ccccc3c2)cc1OC	-3	3	-2	-2	2
CN(C)CCNc1ccc2nnn3c4ccc(O)cc4c(=O)c1c23	-93	-2	53*	-13	-1
CC[C@H]1OC(=O)[C@H](C)[C@@H](O[C@H]2C[C@@](C)(OC)[C@@H](O)[C@H](C)O2)[C@H](C)[C@@H](O[C@@H]2O[C@H](C)C[C@H](N(C)C)[C@H]2O)[C@](C)(O)C[C@@H](C)C(=O)[C@H](C)[C@@H](O)[C@]1(C)O	14	75*	77*	8	1
CCN(CC)S(=O)(=O)c1cccc(N=NC2=C(O)CCCC2=O)c1	-11	1	-6	2	0
O=C(NCc1ccco1)c1ccc(CS(=O)(=O)c2cccc(C(F)(F)F)c2)o1	55*	-1	-1	-11	2
Cn1c(=O)c(C(=O)CN2CCc3ccccc32)c(N)n(Cc2ccccc2)c1=O	-1	1	-24	-6	3
O=C(O)CCCN1C(=O)/C(=C/c2ccc(-c3nc4ccccc4s3)o2)SC1=S	34	9	104*	59*	62*
CCN1/C(=C/c2cccc[n+]2C)Sc2ccc(OC)cc21	-43	2	1	109*	-1
C=CC(=O)N1C/C(=C/c2ccc(F)cc2)C(=O)/C(=C\c2ccc(F)cc2)C1	76*	7	93*	85*	24
CC1=C(C(=O)OCc2ccccc2)C(c2cccc([N+](=O)[O-])c2)NC(=O)N1CCCCCC(=O)O (configuration not stated)	-8	-1	6	-4	0
C[C@H]1O[C@@H](O[C@H]2CC[C@@]3(C)C(CC[C@]4(C)C3C=CC3=C5CC(C)(C)CC[C@]5(CO)[C@H](O)C[C@]34C)[C@]2(C)CO)[C@H](O)[C@@H](O[C@@H]2O[C@H](CO)[C@@H](O)[C@H](O)[C@H]2O)[C@H]1O (some centres not stated)	6	0	-13	-10	0
CS(=O)(=O)N(Cc1nc(-c2ccc(F)cc2)no1)c1ccccc1Cl	-4	2	1	-12	-1
C#CCOc1nc(Nc2cccc([N+](=O)[O-])c2)nc(OCC#C)n1	46*	1	0	-5	-2
COc1ccccc1C(=O)NC(=O)COC(=O)C1CC2CCCC(C1)C2=O (configuration not stated)	0	-1	1	-5	-1
O=C(NN1C(=O)CSC1=S)C(=O)NN1C(=O)CSC1=S	40*	0	58*	55*	8
COc1ccc2[nH]c3c(=O)n(/N=C/c4ccc(OC)c(CN5CCCC5)c4)c(C)nc3c2c1	66*	7	12	-4	0
COCCN1C(=O)c2ccccc2C(C(=O)NCCN(C)C)C1c1ccc(F)cc1 (configuration not stated)	-4	-1	4	5	-2
CC1CCN(Cc2c(O)ccc3c2O/C(=C\c2ccco2)C3=O)CC1	25	10	47	14	3
O=C1C(Cl)=C(N2CCCCCC2)C(=O)N1c1ccc(Cl)cc1	-21	2	1	-5	20
